In PMC3747510 (Scientific Reports, 2013):

Tests used:
[1] = molecular target: T1, yeast cytosolic LeuRS (Saccharomyces cerevisiae, UniProt P26637); assay: Aminoacylation by yeast cytosolic LeuRS; format: biochemical; conditions: 100 μM ZCL039
T1 sequence (P26637 1-1090): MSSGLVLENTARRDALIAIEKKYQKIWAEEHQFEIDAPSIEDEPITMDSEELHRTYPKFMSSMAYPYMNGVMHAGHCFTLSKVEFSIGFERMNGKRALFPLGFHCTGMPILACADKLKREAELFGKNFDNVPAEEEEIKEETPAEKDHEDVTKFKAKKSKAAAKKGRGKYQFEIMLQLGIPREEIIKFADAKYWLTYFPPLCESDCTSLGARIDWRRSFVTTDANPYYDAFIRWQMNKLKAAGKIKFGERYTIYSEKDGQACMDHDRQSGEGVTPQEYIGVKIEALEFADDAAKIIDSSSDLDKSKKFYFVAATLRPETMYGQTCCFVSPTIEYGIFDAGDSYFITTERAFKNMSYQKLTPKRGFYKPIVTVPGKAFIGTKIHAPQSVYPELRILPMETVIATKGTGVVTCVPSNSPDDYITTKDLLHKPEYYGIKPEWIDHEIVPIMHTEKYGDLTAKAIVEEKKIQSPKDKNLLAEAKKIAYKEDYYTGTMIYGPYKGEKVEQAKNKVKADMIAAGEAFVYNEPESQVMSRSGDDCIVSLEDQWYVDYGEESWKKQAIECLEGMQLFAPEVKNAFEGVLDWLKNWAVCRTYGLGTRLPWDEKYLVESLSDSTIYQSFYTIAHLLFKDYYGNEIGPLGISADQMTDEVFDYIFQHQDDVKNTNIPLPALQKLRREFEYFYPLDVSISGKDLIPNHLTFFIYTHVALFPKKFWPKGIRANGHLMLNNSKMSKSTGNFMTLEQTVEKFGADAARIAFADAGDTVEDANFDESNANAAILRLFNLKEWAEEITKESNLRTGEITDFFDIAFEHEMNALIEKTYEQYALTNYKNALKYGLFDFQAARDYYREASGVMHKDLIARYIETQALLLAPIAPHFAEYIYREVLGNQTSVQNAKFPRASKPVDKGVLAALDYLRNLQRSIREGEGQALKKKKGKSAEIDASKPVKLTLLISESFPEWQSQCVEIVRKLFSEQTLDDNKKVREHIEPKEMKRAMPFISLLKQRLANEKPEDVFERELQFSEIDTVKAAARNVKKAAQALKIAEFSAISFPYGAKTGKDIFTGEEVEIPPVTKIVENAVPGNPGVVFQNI

[2] = test system: HEK 293; assay: Cell proliferation assay; format: cell-based; conditions: Homo sapiens, HEK293, read-out: IC50, Human cell lines, HEK 293
Summary of the method: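 Cells in DMEM/10% FBS, 37°C, 5% CO2. Seeded from 1 × 10^5 cells/mL and allowed to adhere overnight. Test compound added at 2.5–100 μg/mL (0.5% DMSO final), five wells per concentration. Incubated 0, 24, 48 or 72 h, then 4 h with MTS/PMS (20:1), and A492 read. DMSO and medium-only controls. IC50 by nonlinear regression against log concentration.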

[3] = molecular target: T2, SpLeuRS C399S (Streptococcus pneumoniae serotype 4, UniProt Q97SS0, W399S); assay: Aminoacylation and deacylation by SpLeuRS C399S mutant; format: biochemical; conditions: 50 μM ZCL039
T2 sequence (Q97SS0 1-833 W399S): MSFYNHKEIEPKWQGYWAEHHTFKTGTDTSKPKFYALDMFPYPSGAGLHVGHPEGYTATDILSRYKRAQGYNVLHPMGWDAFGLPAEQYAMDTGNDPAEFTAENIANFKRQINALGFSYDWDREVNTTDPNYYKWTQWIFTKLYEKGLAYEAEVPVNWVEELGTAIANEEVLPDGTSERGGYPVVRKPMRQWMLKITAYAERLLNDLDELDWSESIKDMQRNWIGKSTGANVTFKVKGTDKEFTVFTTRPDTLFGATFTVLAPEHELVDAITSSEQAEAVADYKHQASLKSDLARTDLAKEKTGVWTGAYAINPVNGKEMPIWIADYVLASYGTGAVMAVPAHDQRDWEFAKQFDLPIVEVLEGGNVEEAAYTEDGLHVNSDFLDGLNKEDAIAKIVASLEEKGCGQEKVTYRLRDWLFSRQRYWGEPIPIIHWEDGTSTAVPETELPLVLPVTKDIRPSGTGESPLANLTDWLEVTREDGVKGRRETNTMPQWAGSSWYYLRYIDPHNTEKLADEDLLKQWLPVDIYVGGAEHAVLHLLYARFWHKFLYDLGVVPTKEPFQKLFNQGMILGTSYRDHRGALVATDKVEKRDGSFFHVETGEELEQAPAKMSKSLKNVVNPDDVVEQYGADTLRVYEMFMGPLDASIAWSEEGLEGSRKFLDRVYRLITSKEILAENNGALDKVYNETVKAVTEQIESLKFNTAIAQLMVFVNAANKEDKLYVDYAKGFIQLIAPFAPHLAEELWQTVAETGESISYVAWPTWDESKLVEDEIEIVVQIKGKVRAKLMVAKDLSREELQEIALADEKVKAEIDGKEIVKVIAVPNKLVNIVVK

OB1OCc2ccc(C(O)c3ccccc3)cc21 (stereo not drawn) [ZCL039, [6-(1-phenyl-1-hydroxylmethyl)]-1,3-dihydro-1-hydroxy-2,1-benzoxaborole]
Activity against yeast cytosolic LeuRS aminoacylation [1]: little effect
IC50 [2]: > 200 µM
Sensitivity of C399S mutant to ZCL039 [3]: comparable to the wild-type SpLeuRS
